According to ChEMBL document CHEMBL1629507, “Small molecule inhibitors of hantavirus infection” (Bioorg Med Chem Lett, 2010):
Calls of active or inactive are those of the source. The calls are words filed in the database; no cut-off is given here. Where a SMILES comes first, the peptide text is derived from it. Bridges are numbered along the chain shown (N, C = ends).

Columns and labels:
Type in all cases: cell-based
[1] = molecular target: T1, Integrin alpha-V/beta-3 (Homo sapiens) (UniProt P05106+P06756); test: Inhibition of human alphaVbeta3 receptor expressed in african green monkey Vero E6 cells assessed as inhibition of SNV infection in cells at 2 mM by immunofluorescent assay
Summary of the method: (§1)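 Vero E6 cells (10^4/well, duplicate wells) were grown 24 h at 37 °C in MEM with 2.5% FBS. They were pretreated 1 h at 37 °C with small molecules (1 µM) or cyclic peptides (2 mM, in PBS pH 7.4). SNV strain SN77734 (500–1,000 FFU/ml) was then added for 1 h, then washed out. After 24–36 h, cells were fixed and stained with anti-SNV N plus FITC antibody, and foci counted. % inhibition is relative to untreated cells, normalized to ReoPro 80 µg/ml set as 80%; at least 4 replicates.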

[2] = molecular target: T1, Integrin alpha-V/beta-3 (Homo sapiens); test: Inhibition of human alphaVbeta3 receptor expressed in african green monkey Vero E6 cells assessed as inhibition of SNV infection in cells at 1 uM by immunofluorescent assay; summary of the method: as §1
[3] = molecular target: T1, Integrin alpha-V/beta-3 (Homo sapiens); test: Inhibition of human […] alphaVbeta3 expressed in african green monkey Vero E6 cells assessed as inhibition of Hantaan 76/118 viral entry at 10 uM
[4] = molecular target: T1, Integrin alpha-V/beta-3 (Homo sapiens); test: Inhibition of human alphaVbeta3 receptor expressed in african green monkey Vero E6 cells assessed as inhibition of SNV infection in cells by immunofluorescent assay
Summary of the method: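 SNV infection of Vero E6 cells in a dose-response format. Cells were pretreated 1 h at 37 °C with compound across a concentration range, then exposed to virus for 1 h, washed, and cultured 24–36 h. Infected foci were counted by anti-N immunofluorescence. Inhibition was taken relative to untreated cells and normalized to ReoPro. EC50 derived from curves; points are the mean and standard error of N = 4.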

[5] = molecular target: T1, Integrin alpha-V/beta-3 (Homo sapiens); test: Inhibition of human […] alphaVbeta3 expressed in african green monkey Vero E6 cells assessed as inhibition of SNV SN77734 entry at 10 uM
[6] = molecular target: T1, Integrin alpha-V/beta-3 (Homo sapiens); test: Inhibition of human […] alphaVbeta3 expressed in african green monkey Vero E6 cells assessed as inhibition of Andes CHI-7913 viral entry at 10 uM
[7] = molecular target: T1, Integrin alpha-V/beta-3 (Homo sapiens); test: Inhibition of human […] alphaVbeta3 expressed in african green monkey Vero E6 cells assessed as inhibition of Hantaan 76/118 viral entry at 1 mM
[8] = molecular target: T1, Integrin alpha-V/beta-3 (Homo sapiens); test: Inhibition of human […] alphaVbeta3 expressed in african green monkey Vero E6 cells assessed as inhibition of Andes CHI-7913 viral entry at 1 mM
[9] = molecular target: T2, Integrin alpha-V/beta-1 (Homo sapiens) (UniProt P05556+P06756); test: Inhibition of human […] alphaVbeta1 expressed in african green monkey Vero E6 cells assessed as inhibition of PHV-1 entry at 10 uM
[10] = molecular target: T1, Integrin alpha-V/beta-3 (Homo sapiens); test: Inhibition of human […] alphaVbeta3 expressed in african green monkey Vero E6 cells assessed as inhibition of SNV SN77734 entry at 1 mM
[11] = molecular target: T2, Integrin alpha-V/beta-1 (Homo sapiens); test: Inhibition of human […] alphaVbeta1 expressed in african green monkey Vero E6 cells assessed as inhibition of PHV-1 entry at 1 mM

Work on CC(C)C[C@@H]1NC(=O)[C@H](CCC(N)=O)NC(=O)[C@H]([C@@H](C)O)NC(=O)[C@H](CCCCN)NC(=O)[C@H](C(C)C)NC(=O)[C@H](Cc2ccccc2)NC(=O)[C@@H]2CCCN2C(=O)[C@@H](N)CSSC[C@@H](C(=O)O)NC1=O (H-CPFVKTQLC-OH; disulfide 1-9) yielded an inhibition [1] of 54.6%.

In the case of O=C(NCc1ccc2c(c1)OCO2)C(Cc1ccccc1)NS(=O)(=O)c1cccc2cccnc12 (racemic), the inhibition [2] is reported as 46.5%, the inhibition [3] is reported as “Active” and the inhibition [4] is reported as “Dose-dependent effect”. For the same molecule, the inhibition [5] was “Active”, the inhibition [6] was “Active” and the inhibition [7] was “Active”. For the same molecule, the inhibition [8] was “Active”, the inhibition [9] was “Active” and the inhibition [10] was “Active”. The inhibition [11] was “Active”.

In the case of O=C(NCc1cccs1)C(Cc1ccccc1)NS(=O)(=O)c1ccc2nsnc2c1 (racemic), the inhibition [2] is reported as 29%, the inhibition [3] is reported as “Active” and the inhibition [4] is reported as “Dose-dependent effect”. The inhibition [5] was “Active”, the inhibition [6] was “Active” and the inhibition [7] was “Active”. The inhibition [8] was “Active”, the inhibition [9] was “Active” and the inhibition [10] was “Active”. The inhibition [11] was “Active”.

In the case of O=c1c(/C=N/Cc2ccco2)c(CSc2ccc(Cl)cc2)[nH]n1-c1nc2ccccc2s1, the inhibition [2] is reported as 29%, the inhibition [3] is reported as “Active” and the inhibition [4] is reported as “Dose-dependent effect”. The inhibition [5] was “Active”, the inhibition [6] was “Active” and the inhibition [7] was “Active”. For the same molecule, the inhibition [8] was “Active”, the inhibition [9] was “Active” and the inhibition [10] was “Active”. For the same molecule, the inhibition [11] was “Active”.

With O=C(NCc1ccco1)C(Cc1ccccc1)NS(=O)(=O)c1ccc2nsnc2c1 (stereo not given) the inhibition [2] was 21%.

Cc1ccc(S(=O)(=O)NC(CC(=O)NCc2cccnc2)c2ccco2)cc1 (stereo not given) showed an inhibition [2] of 7%.

COc1ccccc1CNC(=O)C(Cc1ccccc1)NS(=O)(=O)c1cccc2cccnc12 (stereo not given) was tested, and the inhibition [2] was 9.6%.

C/C=C/C(=O)NC(=S)NNC(=O)C(Oc1ccccc1)Oc1ccccc1 was tested, and the inhibition [2] was 16.1%.

For O=C(NC(C(=O)N/N=C/c1ccco1)c1nnc(O)c2ccccc12)c1ccccc1 (stereo not given), the inhibition [2] was 33%.

Molecule O=C(NCc1cccs1)C(Cc1ccccc1)NS(=O)(=O)c1cccc2cccnc12 (stereo not given) has an inhibition [2] of 12%.

CC(C)c1ccc(S(=O)(=O)c2nnn3c2nc(NC(C)c2ccccc2)c2sccc23)cc1 (stereo not given) was tested, and the inhibition [2] was 8%.

In the case of O=C(NCc1cccc(Cl)c1)C1CCCN(c2ncnc3onc(-c4ccc(F)cc4)c23)C1 (stereo not given), the inhibition [2] is reported as 6%.

For CC(C)[C@@H]1NC(=O)[C@H](Cc2ccccc2)NC(=O)[C@H]2CCCN2C(=O)[C@@H](N)CSSC[C@@H](C(=O)O)NC1=O, the inhibition [3] was “Active”, the inhibition [5] was “Active” and the inhibition [6] was “Active”. The inhibition [7] was “Active”, the inhibition [8] was “Active” and the inhibition [9] was “Active”. For the same molecule, the inhibition [10] was “Active”, the inhibition [11] was “Active” and the inhibition [1] was 53%.

In the case of COc1ccc(Cl)cc1NC(=O)C(Cc1ccccc1)NS(=O)(=O)c1cccc2cccnc12 (stereo not given), the inhibition [2] is reported as 8%.

For O=C(CCCn1c(=O)c2sccc2n(Cc2ccc(F)cc2Cl)c1=O)NCc1ccco1, the inhibition [2] was 12.2%.

With Cc1noc2ncnc(N3CCCC(C(=O)NCc4ccc5c(c4)OCO5)C3)c12 (stereo not given) the inhibition [2] was 3%.

CCc1ccccc1NC(=O)C(Cc1ccccc1)NS(=O)(=O)c1cccc2nsnc12 (stereo not given) showed an inhibition [2] of 2%.

Work on O=C(CSc1nc2ccccc2c(=O)n1Cc1ccc2c(c1)OCO2)NCc1ccco1 yielded an inhibition [2] of 34.2%.

O=C(C(Cc1ccccc1)NS(=O)(=O)c1cccc2cccnc12)N1CCOCC1 (stereo not given) was tested, and the inhibition [2] was 4.5%.

N#Cc1ccccc1Cn1c(=O)n(CCC(=O)NCc2ccc3c(c2)OCO3)c(=O)c2ccccc21 gave an inhibition [2] of 1%.

With COc1ccc(C(CC(=O)NCCN2CCOCC2)NS(=O)(=O)c2ccc(Cl)cc2)cc1 (stereo not given) the inhibition [2] was 0%.

With O=C(NCc1ccccc1)C(Cc1ccccc1)NS(=O)(=O)c1cccc2cccnc12 (stereo not given) the inhibition [2] was 11.2%.

Work on COc1ccccc1C1CC(c2c(O)[nH]c(=O)n(CCc3ccccc3)c2=O)=Nc2ccccc2S1 (stereo not given) yielded an inhibition [2] of 18%.

Work on O=C1c2cccnc2C(=O)N1Cc1ccc(F)cc1S(=O)(=O)N1CCN(c2ccccc2F)CC1 yielded an inhibition [2] of 2.3%.

In the case of COc1ccc(CCNC(=O)C(Cc2ccccc2)NS(=O)(=O)c2ccc(Cl)cc2)cc1OC (stereo not given), the inhibition [2] is reported as 14%.

In the case of O=C1c2cccnc2C(=O)N1Cc1ccc(F)cc1S(=O)(=O)N1CCC(Cc2ccccc2)CC1, the inhibition [2] is reported as 0%.

With CCC1CCCCN1CCNC(=O)C(Cc1ccccc1)NS(=O)(=O)c1ccc2nsnc2c1 (stereo not given) the inhibition [2] was 0%.

O=C(NCC1CCCO1)C(Cc1ccccc1)NS(=O)(=O)c1cccc2nsnc12 (stereo not given) gave an inhibition [2] of 2%.

O=C(CCCn1c(=O)c2sccc2n(Cc2ccc(F)cc2)c1=O)NCc1ccco1 showed an inhibition [2] of 0%.

Cc1ccc(Cl)cc1NC(=O)C(Cc1ccccc1)NS(=O)(=O)c1cccc2cccnc12 (stereo not given) was tested, and the inhibition [2] was 14%.
